Legend:
[1] = test system: Rattus norvegicus; assay: Antiinflammatory activity in albino rat sub-acute inflammatory model assessed as inhibition of turpentine-induced granuloma pouch at 10 mg/kg, po administered 1 hr […] for 7 consecutive days measured at day 8 of challenge; format: functional
[2] = test system: Rattus norvegicus; assay: Antiinflammatory activity in albino rat acute inflammatory model assessed as inhibition of formalin-induced paw edema at 10 mg/kg, po administered 1 hr prior to challenge measured after 2 hr
[3] = test system: Rattus norvegicus; assay: Antiinflammatory activity in albino rat acute inflammatory model assessed as inhibition of formalin-induced paw edema at 10 mg/kg, po administered 1 hr post challenge measured after 1 hr; format: functional; settings: in the assay text read “administered 1 hr prior to challenge” for “administered 1 hr post challenge”
Method in brief: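 Rats were randomised into groups of five. Dosing was 10 mg/kg po, given 1 h before 2% formalin (0.1 mL) was injected subplantar into the left hind paw under light ether anaesthesia. […] Values are mean ± S.E., N = 5 rats.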

[4] = test system: Rattus norvegicus; assay: Antiinflammatory activity in albino rat sub-acute inflammatory model assessed as inhibition of formalin-induced paw edema at 10 mg/kg, po administered 1 hr post challenge for 7 consecutive days measured at day 8 of challenge; format: functional; settings: in the assay text read “1 hr prior to challenge” for “1 hr post challenge”
[5] = test system: Rattus norvegicus; assay: Antiinflammatory activity in albino rat sub-acute inflammatory model assessed as inhibition of formalin-induced paw edema at 10 mg/kg, po administered 1 hr prior to challenge for 7 consecutive days measured at day 1 of challenge
[6] = test system: Rattus norvegicus; assay: Antiinflammatory activity in albino rat acute inflammatory model assessed as inhibition of formalin-induced paw edema at 10 mg/kg, po administered 1 hr prior to challenge measured after 4 hr
[7] = test system: Rattus norvegicus; assay: Antiinflammatory activity in albino rat sub-acute inflammatory model assessed as inhibition of formalin-induced paw edema at 10 mg/kg, po administered 1 hr prior to challenge for 7 consecutive days measured at day 8 of challenge
[8] = Ulcerogenic activity in po dosed albino rat measured after 24 hrs; format: toxicity, organism-based; settings: in vivo
Method in brief: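 Male albino rats (180–200 g), five per group, fasted 12 h with water ad libitum. Compounds given orally as two equal doses at 0 and 12 h on three successive days, 300 mg/kg per day. Control received 1% gum acacia po. Rats killed 6 h after the last dose. Stomachs opened along the greater curvature, washed with cold saline and inspected under 3X magnification for hyperemia, hemorrhage, erosion or ulcer.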

[9] = test system: Rattus norvegicus; assay: Ulcerogenic activity in albino rat assessed as hyperemia at 300 mg/kg/day administered as equal doses at 0 and 12 hrs for three consecutive days measured at 6 hrs post last dose; format: toxicity, organism-based; settings: in vivo
Method in brief: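 Male albino rats, 180–200 g, five per group, fasted 12 h with water ad libitum. Dosing was 300 mg/kg/day po, split into equal doses at 0 and 12 h, for 3 successive days. Controls received 1% gum acacia orally. Rats were killed with ether 6 h after the last dose. Stomachs were opened along the greater curvature, washed with cold saline and inspected under a 3X lens for hyperemia, hemorrhage, hemorrhagic erosion or ulcer.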

[10] = test system: Rattus norvegicus; assay: Acute toxicity in albino rat at 0.1 to 0.3 g/kg/, po measured after 24 hrs; settings: in vivo
[11] = test system: Rattus norvegicus; assay: Antiinflammatory activity in albino rat acute inflammatory model assessed as inhibition of formalin-induced paw edema at 10 mg/kg, po administered 1 hr prior to challenge measured after 1 hr

Row | Compound | inhibition in vivo at 10 mg/kg [1] [%] | inhibition in vivo at 10 mg/kg [2] [%] | inhibition in vivo at 10 mg/kg [3] [%] | inhibition in vivo at 10 mg/kg [4] [%] | inhibition in vivo at 10 mg/kg [5] [%] | inhibition in vivo at 10 mg/kg [6] [%] | inhibition in vivo at 10 mg/kg [7] [%] | LD50 at 24 h [8] [mg/kg] | Activity [9] | Activity [10] | inhibition in vivo at 10 mg/kg [11] [%]
1 | Cc1c(C(N)=O)sc2nc(S)n(Cc3ccccc3)c(=O)c12 | 4.07 | 0 | 25 | 5 | 4 | 5 |  |  |  |  | 
2 | CSc1nc2sc(C(N)=O)c(C)c2c(=O)n1Cc1ccccc1 | 11.3 | 43 | 44 |  | 17 | 38 | 21 |  |  |  | 
3 | Cc1c(C(N)=O)sc2nc(NN)n(Cc3ccccc3)c(=O)c12 | 44.8 | 61 | 69 | 43 | 43 | 51 |  | > 300 | 10% | Non-toxic | 
4 | Cc1c(C(N)=O)sc2nc(N/N=C/c3ccc(Br)cc3)n(Cc3ccccc3)c(=O)c12 | 34.4 | 39 | 69 | 34 | 39 | 44 |  |  |  |  | 
5 | Cc1c(C(N)=O)sc2c1c(=O)n(Cc1ccccc1)c1nnc(-c3ccc(Br)cc3)n21 | 41.2 | 39 |  | 30 | 37 | 41 |  |  |  |  | 31
6 | CC(=O)N1N=C2N(Cc3ccccc3)C(=O)c3c(sc(C(N)=O)c3C)N2C1c1ccc(Br)cc1 (centres undefined) | 39.8 | 30 |  | 30 | 33 | 36 |  |  |  |  | 31
7 | Cc1c(C(N)=O)sc2c1c(=O)n(Cc1ccccc1)c1n[nH]c(=S)n21 | 23.1 | 56 | 50 | 34 | 41 | 51 |  | > 300 | 10% | Non-toxic | 
8 | CCOC(=O)CSc1nnc2n(Cc3ccccc3)c(=O)c3c(C)c(C(N)=O)sc3n12 | 41.2 | 61 | 56 | 36 | 41 | 49 |  | > 300 | 20% | Non-toxic | 
9 | Cc1c(C(N)=O)sc2c1c(=O)n(Cc1ccccc1)c1nnc(-c3ccccc3Cl)n21 | 35.7 | 43 | 37 | 30 | 33 | 49 |  |  |  |  | 
10 | Cc1c(C(N)=O)sc2c1c(=O)n(Cc1ccccc1)c1nncn21 | 39.4 | 43 | 56 | 32 | 39 | 54 |  |  |  |  | 
11 | Cc1c(C(N)=O)sc2c1c(=O)n(Cc1ccccc1)c1n[nH]c(=O)n21 | 38.5 | 61 | 75 | 37 | 43 | 49 |  | > 300 | Non-toxic | Non-toxic | 
12 | CCOC(=O)Cc1nnc2n(Cc3ccccc3)c(=O)c3c(C)c(C(N)=O)sc3n12 | 39.8 |  |  | 37 | 46 |  |  |  |  |  | 
13 | Cc1c(C(N)=O)sc2c1C(=O)N(Cc1ccccc1)C1=NN=C(c3ccc(Cl)cc3)CN12 | 38.5 | 43 | 44 | 37 | 46 | 46 |  |  |  |  | 
14 | Cc1c(C(N)=O)sc2nc(-n3nc(-c4ccc(Cl)cc4)cc3N)n(Cc3ccccc3)c(=O)c12 | 40.3 | 52 | 56 | 30 | 35 | 46 |  | > 300 | Non-toxic | Non-toxic | 
15 | Cc1cc(C)n(-c2nc3sc(C(N)=O)c(C)c3c(=O)n2Cc2ccccc2)n1 | 40.3 | 39 | 44 | 32 | 39 | 49 |  |  |  |  | 
16 | CC1=NN(c2nc3sc(C(N)=O)c(C)c3c(=O)n2Cc2ccccc2)C(=O)C1 | 38.9 | 48 | 37 | 34 | 39 | 46 |  | > 300 | Non-toxic | Non-toxic | 
17 | O=C([O-])Cc1ccccc1Nc1c(Cl)cccc1Cl.[Na+] [DICLOFENAC SODIUM] |  |  | 63 |  |  |  |  |  | Non-toxic |  | 
18 | COc1ccc2c(c1)c(CC(=O)O)c(C)n2C(=O)c1ccc(Cl)cc1 [INDOMETHACIN] |  |  |  |  |  |  |  |  | 100% |  | 

Source: ChEMBL document CHEMBL2062422, “Design, synthesis and biological evaluation of some novel thienopyrimidines and fused thienopyrimidines as anti-inflammatory agents” (Eur J Med Chem, 2012)
